From the RNAGym collection of RNA variant scans (doi:10.1101/gad.245936.114)
This sample holds only a part of the variants without activity.

B1: tRNA (parent)
chain: CUCUCGGUAGCCAAGUUGGUUUAAGGCGCAAGACUUUAAUUUAUCACUACGAAAUCUUGAGAUCGGGCGUUCGACUCGCCCCCGGGAGAUUUUUUCCUCGAGCAA

Variants of: B1
Test: nonsense suppression (GFP-seq) (ratio to wild type); higher = more function; SUP4oc tRNA, yeast GFP reporter sort-seq
Method in brief: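 Nonsense suppression (GFPSEQ) is the median GFP/RFP ratio of each sorting bin, weighted by the variant's estimated share of cells in that bin and expressed relative to the unmutated parent tRNA. Yeast strains carried genome-integrated variants of an ochre-suppressor tRNA from a library with ~3% random mutations, plus a galactose-driven GFP ochre reporter and RFP, and were grown in raffinose/galactose medium containing 80 mg/L adenine. Cells were sorted into GFP/RFP bins, each bin was Illumina-sequenced (phred ≥30), and variants were kept only with ≥100 reads and ≥30 cells.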

Row | Variant | nonsense suppression
1 | A24U C82U | 0.0571
2 | C29U U63C G85A | 0.849
3 | A24G U63G C80A G85C | ≤ 0.026
4 | G25A G73A | 0.0508
5 | G28U G61U | 0.191
6 | G28U G61C | 0.321
7 | G28A U76G | ≤ 0.026
8 | G28A U76C | 1.09
9 | G25C G28C A62U | ≤ 0.026
10 | C27U U71C C77G | ≤ 0.026
11 | C27A U55C | 0.0902
12 | C27G A87G | 0.0273
13 | A24G A54U | 0.0262
14 | C29U U76C | 0.772
15 | C29U U76A | 0.224
16 | A24G C79U | 0.0352
17 | C27G C68G G84A | ≤ 0.026
18 | A24U C29U | 0.233
19 | G28A A31G G73C | ≤ 0.026
20 | G26U U71C | ≤ 0.026
21 | G25U G61U C68U | ≤ 0.026

Row | Variant | nonsense suppression
22 | C27A G78U | 0.0309
23 | C27A U55G G61A C83G | ≤ 0.026
24 | C27G G32U C75A C81G G88C | ≤ 0.026
25 | C29U C68U | 0.272
26 | G25U A60C | ≤ 0.026
27 | G28A U63A C68G U70A G85C | ≤ 0.026
28 | C27U A74C | 0.0355
29 | A24U C75U C81U | ≤ 0.026
30 | G28C A60U U70C | ≤ 0.026
31 | C27G U58A U63A | ≤ 0.026
32 | C29A G85A | 0.115
33 | G28C C79A G85C | 0.0328
34 | C29U G86C | 0.0331
35 | G26A C77G | ≤ 0.026
36 | G28A A54C C68U | 0.18
37 | C27A C29A U71C C79U | ≤ 0.026
38 | G25A C56G C79U | ≤ 0.026
39 | A24G U35G | ≤ 0.026
40 | C27U G85A | 0.207
41 | G28C G85U | 0.208
42 | C27U U58A | ≤ 0.026

Row | Variant | nonsense suppression
43 | C27G G66U | ≤ 0.026
44 | G28U A33C U63A U71G | ≤ 0.026
45 | C29A G65C U71G | ≤ 0.026
46 | G28C G67A | 0.0635
47 | C27G U57C G86C | ≤ 0.026
48 | G28A C68U | 1.17
49 | G28A G67A | 0.209
50 | G25C A31C G73A | ≤ 0.026
51 | A24U A33G | 0.117
52 | C27G A33U C34G C83G G85A | ≤ 0.026
53 | G28C G84C | 0.239
54 | A24U U76C | 0.131
55 | G28A U63C G85U | 0.0331
56 | G26U A33G G78C G84A | ≤ 0.026
57 | G25C C68U | 0.031
58 | C29U C79U G86A | ≤ 0.026
59 | C29U A60U | 1.18
60 | C29U A60G | 0.114
61 | G28A | 0.975
62 | G28C | 1.17
63 | C27A A33C G66U | ≤ 0.026

Row | Variant | nonsense suppression
64 | C29G A33G G67A U71G G86A | 1.12
65 | G26U C27G A30G U57G C64U G65C | ≤ 0.026
66 | A24G C79G G86C | ≤ 0.026
67 | G28C U76C | 0.799
68 | G28A C29U | 1.15
69 | G26C G67A | ≤ 0.026
70 | G26C C29G | 0.0685
71 | C29U C77G | 0.0454
72 | G26U A31C G65C | ≤ 0.026
73 | G25U C56A G86U | ≤ 0.026
74 | G28U A33U | ≤ 0.026
75 | G26U G61A | ≤ 0.026
76 | A24U A54U | 0.208
77 | A24U G61A | 0.124
78 | A24U G61C | ≤ 0.026
79 | G28A C75G | 1.02
80 | G28A C81U | 1.2
81 | A24U U55C | 0.104
82 | G28U U35A | ≤ 0.026
83 | C29G G59A C80G | ≤ 0.026
